Source: ChEMBL document CHEMBL1671759, “Thr202Ala in thyA is a marker for the Latin American Mediterranean lineage of the Mycobacterium tuberculosis complex rather than para-aminosalicylic acid resistance” (2010)
In brackets after ≈: the same amount, converted by molar mass. Activity calls are given as the source filed them. The rule behind the calls is not given here.

Columns and labels:
[1] = system: Mycobacterium tuberculosis; assay: Antimicrobial activity against Mycobacterium tuberculosis Beijing 1934/03 harboring thyA Thr202Ala single nucleotide polymorphism grown in Lowenstein-Jensen medium; type: functional
Method in brief: (§1)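 PAS MIC by conventional susceptibility testing on Löwenstein-Jensen medium at 0.063, 0.13, 0.25, 0.5 and 1.0 mg/liter PAS. Strains were drawn from the reference collection and cultivated at the Borstel Supranational Reference Laboratory.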

[2] = system: Mycobacterium tuberculosis; assay: Antimicrobial activity against Mycobacterium tuberculosis LAM 8885/05 harboring thyA Thr202Ala single nucleotide polymorphism grown in 7H9 broth assessed as decrease in bacterial growth at 0.125 to 2 ug/ml by spectrophotometry; type: functional, organism-based
Method in brief: (§2)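 PAS growth curves in 7H9 broth with OADC (10%) and Tween 80 (0.05%), 37°C, rolling device. PAS was added at OD600 0.1 to 0, 0.13, 0.25, 0.5, 1.0 and 2.0 mg/liter. OD600 was read daily for 9 consecutive days, in triplicate. Curves are means of three independent experiments.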

[3] = system: Mycobacterium tuberculosis; assay: Antimicrobial activity against Mycobacterium tuberculosis LAM 8885/05 harboring thyA Thr202Ala single nucleotide polymorphism grown in Lowenstein-Jensen medium; type: functional; method in brief: as §1
[4] = system: Mycobacterium tuberculosis; assay: Antimicrobial activity against Mycobacterium tuberculosis Haarlem 9532/03 harboring thyA Thr202Ala single nucleotide polymorphism grown in 7H9 broth assessed as decrease in bacterial growth at 0.125 to 2 ug/ml by spectrophotometry; type: functional, organism-based; method in brief: as §2
[5] = system: Mycobacterium tuberculosis; assay: Antimicrobial activity against Mycobacterium tuberculosis Haarlem 9532/03 harboring thyA Thr202Ala single nucleotide polymorphism grown in Lowenstein-Jensen medium; type: functional; method in brief: as §1
[6] = system: Mycobacterium tuberculosis; assay: Antimicrobial activity against Mycobacterium tuberculosis Beijing 1934/03 harboring thyA Thr202Ala single nucleotide polymorphism grown in 7H9 broth assessed as decrease in bacterial growth at 0.125 to 2 ug/ml by spectrophotometry; type: functional, organism-based; method in brief: as §2
[7] = system: Mycobacterium tuberculosis; assay: Antimicrobial activity against Mycobacterium tuberculosis H37Rv 9679/00 harboring thyA Thr202Ala single nucleotide polymorphism grown in 7H9 broth assessed as decrease in bacterial growth at 0.125 to 2 ug/ml by spectrophotometry; type: functional, organism-based; method in brief: as §2
[8] = system: Mycobacterium tuberculosis; assay: Antimicrobial activity against Mycobacterium tuberculosis LAM 7968/03 harboring thyA Thr202Ala single nucleotide polymorphism grown in Lowenstein-Jensen medium; type: functional; method in brief: as §1
[9] = system: Mycobacterium tuberculosis; assay: Antimicrobial activity against Mycobacterium tuberculosis LAM 7968/03 harboring thyA Thr202Ala single nucleotide polymorphism grown in 7H9 broth assessed as decrease in bacterial growth at 0.125 to 2 ug/ml by spectrophotometry; type: functional, organism-based; method in brief: as §2
[10] = system: Mycobacterium tuberculosis; assay: Antimicrobial activity against Mycobacterium tuberculosis H37Rv 9679/00 harboring thyA Thr202Ala single nucleotide polymorphism grown in Lowenstein-Jensen medium; type: functional; method in brief: as §1

In the case of `Nc1ccc(C(=O)O)c(O)c1` [AMINOSALICYLIC ACID], the MIC [1] is reported as 0.5 ng/mL (≈ 3.27 nM), the Activity [2] is reported as “Active” and the MIC [3] is reported as 0.5 ng/mL (≈ 3.27 nM). The Activity [4] was “Active”, the MIC [5] was 0.5 ng/mL (≈ 3.27 nM) and the Activity [6] was “Active”. The Activity [7] was “Active”, the MIC [8] was 0.5 ng/mL (≈ 3.27 nM) and the Activity [9] was “Active”. For the same compound, the MIC [10] was 0.5 ng/mL (≈ 3.27 nM).
